Results on six compounds are retold here after ChEMBL document CHEMBL3227935, “Mapping the dopamine receptor. 2. Features derived from modifications in the rings A/B region of the neuroleptic butaclamol” (J Med Chem, 1979).

The source made the active and inactive calls. No cut-off for these calls is given here.

A short description of series [1]: Dissociation constant, pKa of the compound. It is filed as physicochemical.
For series [2], the species on record is Mus musculus. The series can be described thus: Induction of taming effect in Swiss albino mouse assessed as reduction of isolation-induced fighting behavior measured after 0.5 to 3 hrs. The class given is functional. The procedure, abridged: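 Male albino mice (14-16 g) isolated 4-5 weeks, then paired in one cage for 5 min. A morning control session confirmed maximal fighting in both members of each pair. Compounds given ip, with retesting at 30 min and 3 h. All-or-none read-out: effective if no fighting occurred in the 5-min observation. ED50 (mg/kg, ip) is the dose abolishing fighting in 50% of pairs, by Litchfield-Wilcoxon.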

For series [3], the system named is Rattus norvegicus. The series can be described thus: Neuroleptic activity in ip dosed Sprague-Dawley rat assessed as protection against epinephrin bitartrate-induced mortality measured over 24 hrs. It is filed as functional. In outline: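 Groups of six or more male Sprague–Dawley rats (220–250 g) received graded ip doses. Epinephrine bitartrate, 0.25 mg/kg iv, lethal to untreated rats, was injected 1 h later. Deaths were counted over 24 h. Protective ED50 (mg/kg, ip) is the dose that saved 50% of rats, calculated by Litchfield–Wilcoxon.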

In series [4] the test system is Rattus norvegicus. The series is described as follows: Neuroleptic activity in ip dosed Sprague-Dawley rat assessed as inhibition of d-amphetamine sulfate-induced stereotyped behavior measured every 15 mins for 4 hrs. It is filed as functional. The conditions noted are these: read-out: MED. The procedure, abridged:
(§1)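 Male rats (160-180 g), groups of four or more, given d-amphetamine 10 mg/kg ip, then graded ip doses of compound or vehicle 15 min later (highest 20 mg/kg). Behavior scored every 15 min over 4 h: 0 normal, 1 excited, 2 stereotyped. MED is the lowest dose antagonizing all amphetamine effects for the whole period.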

Series [5] has as its system Rattus norvegicus. The series can be described thus: Neuroleptic activity in ip dosed Sprague-Dawley rat assessed as failure in active avoidance response measured within 30 mins. The class given is functional. Particulars: 0.5 h. The procedure, abridged: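 Male rats (250-400 g) trained in a three-chamber discrimination box to move to a lighted exit within 10 s or receive shock. Before dosing, a two-trial control session in groups of six or more. Graded ip doses, then ten trials 30 min later. Mean failures to leave before shock are taken as percent of trials. ED50 gives 50% failure, by Litchfield-Wilcoxon.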

For series [6], the system named is Rattus norvegicus. The series can be described thus: Induction of catalepsy in Sprague-Dawley rat at 5 mg/kg, ip measured after 1 to 24 hrs relative to control. The class given is organism-based. Particulars: in vivo. On the set-up: dose 5 mg/kg, route intraperitoneal. The procedure, abridged:
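Male rats (160-180 g), groups of six, given 5 mg/kg ip. Catalepsy scored at 1, 2, 4, 6 and 24 h using stages III and IV of Wirth et al. The highest mean cataleptic score is expressed as percent of the maximum attainable score.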

For series [7], the system named is Rattus norvegicus. The series is described as follows: Neuroleptic activity in Sprague-Dawley rat assessed as inhibition of d-amphetamine sulfate-induced stereotyped behavior at 20 mg/kg, ip measured every 15 mins for 4 hrs. The class given is functional, organism-based. Set-up: dose 20 mg/kg. The procedure, abridged: as §1

What is called pKa is the negative logarithm of the acid dissociation constant. The ED50 is the dose at which the effect has come halfway, by size or by number of responders. On to `CC(C)(C)[C@@]1(O)CCN2C[C@@H]3c4ccccc4CCc4cccc(c43)[C@H]2C1`, for which the pKa in series [1] turned out to be 5.9. For the same compound, the results for the ED50 in series [2], in series [3] and in series [5] were 1.9 mg/kg, 15 mg/kg and 0.64 mg/kg, respectively. Moreover, the minimal effective dose in series [4] turned out to be 0.62 mg/kg. Moreover, in series [6], the “%max” value was 60%.

For the compound `CC(C)(C)C1(O)CCN2C[C@H]3Cc4ccccc4Cc4cccc(c43)C2C1` (stereo not given in full), the inhibition result in series [7] was “inactive”.

As to `CC(C)(C)C1(O)CCN2C[C@H]3Cc4ccccc4Cc4cccc(c43)[C@@H]2C1` (relative stereo), the ED50 in series [2] worked out at 2 mg/kg; in series [3], 10 mg/kg; in series [5], 1 mg/kg. Moreover, the minimal effective dose in series [4] turned out to be 0.62 mg/kg. For the same compound, the “%max” value in series [6] amounted to 45%.

Take `CC(C)(C)C1(O)CCN2C[C@H]3CCc4ccccc4-c4cccc(c43)[C@@H]2C1` (relative stereo): the inhibition result in series [7] was “inactive”.

Turning to `CC(C)(C)C1(O)CCN2C[C@H]3CCc4ccccc4-c4cccc(c43)[C@H]2C1` (relative stereo), in series [7], the inhibition result was “inactive”.

Consider `CC(C)(C)C1(O)CCN2C[C@H]3Cc4ccccc4Cc4cccc(c43)[C@H]2C1` (relative stereo), for which the inhibition entry in series [7] is “inactive”.
